The species named for test [1] is Rattus norvegicus. The experiment in a line: Percent control of stimulation of cAMP production in rat striatal homogenate at 50 micro M concentration. The format is functional. In short, it runs like this: (§1)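 Rat corpus striatum homogenates were incubated with excess ATP and theophylline to inhibit phosphodiesterase. cAMP formed per 2.5-min assay above the basal (no agonist) level was measured by protein-binding assay. Results are given as mean pmol ± SEM, and as percent of the blank control, with 5–12 replicates per concentration.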
On the technique in general: cAMP levels reflect the balance of adenylyl cyclase and phosphodiesterase activity.

The species entered for test [2] is Rattus norvegicus. The test can be described thus: Stimulation of cAMP production in homogenates of corpus striatum from rat brain, at a concentration of 50 uM. The format is functional, organism-based. Summed up: as §1
Test [3] concerns Rattus norvegicus. The experiment in a line: Stereotypic behavior of male Sprague-Dawley rats, after a sc administration of 5 dose(mg/kg). The format is functional. In short, it runs like this:
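Male Sprague-Dawley rats (175–200 g), group-housed with free food and water, 12-h light cycle. Drug freshly dissolved in ice-cold 1 mM citric acid/0.9% saline (1:4, v/v), given sc; vehicle injected as placebo. Stereotypy rated 0–3 by experienced observer from 30-s observations every 10 min over 60 min (maximum 18). Four to six rats per dose; means ± SEM.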

Regarding `NCCc1ccc(O)c(O)c1`, the Control in test [1] stood at 217%. The compound further yielded a cAMP production in test [2] of 5.39 N. Compound `CCCN1CCc2cccc3c2[C@@H]1Cc1ccc(O)c(O)c1-3.CCCN1CCc2cccc3c2[C@H]1Cc1ccc(O)c(O)c1-3` (racemic; (+)) showed a Stereotypy score in test [3] of 17.2. As to `CCCN1CCc2cccc3c2[C@@H]1Cc1ccc(O)c(O)c1-3.CCCN1CCc2cccc3c2[C@H]1Cc1ccc(O)c(O)c1-3` (racemic; (-)), in test [3], the Stereotypy score is recorded as 18. The same measure, in the same setting: the result for `CCCN1CCc2cccc3c2[C@@H]1Cc1ccc(O)c(O)c1-3.CN1CCc2cccc3c2[C@H]1Cc1ccc(O)c(O)c1-3` (stereo in doubt; (+)) reads 17.5; that for `CCCN1CCc2cccc3c2[C@@H]1Cc1ccc(O)c(O)c1-3.CN1CCc2cccc3c2[C@H]1Cc1ccc(O)c(O)c1-3` (stereo in doubt; (-)), 17.7.

The compound `CN1CCc2cccc3c2[C@H]1Cc1ccc(O)c(O)c1-3` [APOMORPHINE] came in with a Stereotypy score in test [3] of 18.

Values taken from ChEMBL document CHEMBL1122490, “Aporphines. 48. Enantioselectivity of (R)-(-)- and (S)-(+)-N-n-propylnorapomorphine on dopamine receptors” (J Med Chem, 1983).
